{"source": "paper PMC4817271", "about": "(Journal of medicinal chemistry, 2015)", "key": {"[1]": {"test": "Rat iv cassette PK tissue distribution", "type": "in vivo", "details": "0.2 mg/kg", "outline": "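Cassette dosing in rats: iv at 0.2 mg/kg per compound, as a solution in 8% EtOH, 30% PEG 400 and 62% DMSO (2 mg/mL total), n=2. Single time point brain and plasma sampling at 15 min after dose. Kp = total brain/total plasma; Kp,uu = (brain fu × total brain)/(plasma fu × total plasma).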"}, "[2]": {"test": "Mouse IP tissue distribution", "type": "in vivo", "outline": "(§1)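 Single time point tissue distribution in mice or rats (n=2). Test compound was given ip at 30 mg/kg as a fine homogeneous suspension in 10% Tween-80 in water. Brain and plasma concentrations were taken 15 min after dosing. Kp = total brain/total plasma; Kp,uu = unbound brain (brain fu × total brain)/unbound plasma (plasma fu × total plasma).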"}, "[3]": {"test": "Protein binding in rat brain homogenates", "type": "in vitro ADME", "details": "brain homogenate"}, "[4]": {"tested_on": "panel of 68 clinically relevant GPCRs, ion channels, kinases, and transporters", "test": "Radioligand binding assay panel", "details": "10 μM; significant = more than 50% inhibition of radioligand binding"}, "[5]": {"test": "Mouse IP tissue distribution with P-gp inhibitor 109 pretreatment", "type": "in vivo", "outline": "(§2)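 Mice were pretreated with the P-gp inhibitor elacridar at 20 mg/kg 1 h before the test compound. Test compound was given ip at 30 mg/kg as a fine homogeneous suspension in 10% Tween-80 in water (n=2). Brain and plasma were sampled 15 min after dosing. Kp = total brain/total plasma; Kp,uu = (brain fu × total brain)/(plasma fu × total plasma).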"}, "P-gp": {"tested_on": "P-gp", "test": "Mouse IP tissue distribution with P-gp inhibitor 109 pretreatment", "type": "in vivo", "details": "mouse, brain, ip, with 109 (elacridar), 20 mg/kg, dosed 1 h before compound 58", "outline": "as §2"}, "human M1": {"target": "T1, human M1 (Homo sapiens, UniProt P11229)", "T1 sequence (P11229 1-460)": "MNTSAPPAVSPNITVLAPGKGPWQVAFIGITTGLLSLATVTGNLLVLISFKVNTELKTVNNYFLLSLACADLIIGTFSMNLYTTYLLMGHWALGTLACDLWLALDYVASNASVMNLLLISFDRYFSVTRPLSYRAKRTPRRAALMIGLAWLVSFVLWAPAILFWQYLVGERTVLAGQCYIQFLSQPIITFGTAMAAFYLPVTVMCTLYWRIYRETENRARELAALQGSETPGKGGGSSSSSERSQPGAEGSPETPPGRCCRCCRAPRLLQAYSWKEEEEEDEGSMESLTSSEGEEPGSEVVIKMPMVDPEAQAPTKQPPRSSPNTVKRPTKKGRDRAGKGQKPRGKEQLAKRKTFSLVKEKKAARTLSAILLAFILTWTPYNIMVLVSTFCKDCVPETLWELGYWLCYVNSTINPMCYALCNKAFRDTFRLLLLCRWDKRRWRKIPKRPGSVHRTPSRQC", "test": "Human M1 functional assay", "type": "cell-based", "details": "up to the highest concentration tested (30 μM)"}, "Rat IV PK": {"test": "Rat IV PK", "type": "in vivo", "outline": "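Rats received test compound iv at 0.2 mg/kg as a solution in 9% EtOH, 38% PEG 400 and 53% DMSO (1 mg/mL dosing solution), n=2. Plasma time course gave half-life, plasma clearance and volume of distribution at steady state.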"}, "[6]": {"test": "Rat plasma protein binding", "type": "in vitro ADME"}, "P-gp (MDR1)": {"target": "P-gp (MDR1) (Homo sapiens, UniProt P08183)", "sequence (P08183 whole entry)": "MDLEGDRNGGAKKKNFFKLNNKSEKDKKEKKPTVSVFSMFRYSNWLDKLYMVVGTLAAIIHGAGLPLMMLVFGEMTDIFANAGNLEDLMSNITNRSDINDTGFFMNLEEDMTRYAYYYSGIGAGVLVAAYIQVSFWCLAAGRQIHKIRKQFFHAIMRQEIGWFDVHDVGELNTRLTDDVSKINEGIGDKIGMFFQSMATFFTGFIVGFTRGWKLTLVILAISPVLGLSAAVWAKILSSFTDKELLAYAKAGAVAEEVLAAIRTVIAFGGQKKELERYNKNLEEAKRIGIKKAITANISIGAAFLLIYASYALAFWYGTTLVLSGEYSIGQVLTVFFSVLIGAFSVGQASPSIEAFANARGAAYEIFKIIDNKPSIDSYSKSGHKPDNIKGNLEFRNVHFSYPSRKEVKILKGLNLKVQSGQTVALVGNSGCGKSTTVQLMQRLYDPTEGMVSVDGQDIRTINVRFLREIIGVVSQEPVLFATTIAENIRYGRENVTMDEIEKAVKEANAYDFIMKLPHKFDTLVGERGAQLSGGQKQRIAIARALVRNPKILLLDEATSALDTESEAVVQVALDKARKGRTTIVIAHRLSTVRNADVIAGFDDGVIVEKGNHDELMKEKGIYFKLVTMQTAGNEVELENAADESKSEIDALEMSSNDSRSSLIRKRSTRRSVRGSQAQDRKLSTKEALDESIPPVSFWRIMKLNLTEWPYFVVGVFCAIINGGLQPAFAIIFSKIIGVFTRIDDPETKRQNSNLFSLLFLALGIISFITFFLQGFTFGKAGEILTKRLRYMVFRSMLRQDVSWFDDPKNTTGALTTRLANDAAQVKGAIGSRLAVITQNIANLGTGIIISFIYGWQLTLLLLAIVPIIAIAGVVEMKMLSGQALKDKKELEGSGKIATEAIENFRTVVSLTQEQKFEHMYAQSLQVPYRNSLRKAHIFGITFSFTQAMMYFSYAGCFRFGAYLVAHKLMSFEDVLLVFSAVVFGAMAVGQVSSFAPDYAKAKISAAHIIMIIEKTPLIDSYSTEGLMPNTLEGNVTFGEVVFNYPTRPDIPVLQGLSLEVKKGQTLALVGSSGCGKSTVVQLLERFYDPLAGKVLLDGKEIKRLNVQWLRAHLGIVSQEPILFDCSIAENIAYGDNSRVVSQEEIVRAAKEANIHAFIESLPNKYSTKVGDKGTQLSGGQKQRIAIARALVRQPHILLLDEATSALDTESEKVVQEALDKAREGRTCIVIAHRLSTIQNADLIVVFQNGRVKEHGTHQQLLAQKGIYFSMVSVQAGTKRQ", "test": "Permeability in MDR1-MDCK cells", "type": "in vitro ADME", "details": "dog (MDCK cells), human MDR1 expressed"}, "[7]": {"test": "Rat IP tissue distribution", "type": "in vivo", "outline": "as §1"}, "rat mGlu2": {"target": "rat mGlu2 (Rattus norvegicus, UniProt P31421)", "sequence (P31421 19-872)": "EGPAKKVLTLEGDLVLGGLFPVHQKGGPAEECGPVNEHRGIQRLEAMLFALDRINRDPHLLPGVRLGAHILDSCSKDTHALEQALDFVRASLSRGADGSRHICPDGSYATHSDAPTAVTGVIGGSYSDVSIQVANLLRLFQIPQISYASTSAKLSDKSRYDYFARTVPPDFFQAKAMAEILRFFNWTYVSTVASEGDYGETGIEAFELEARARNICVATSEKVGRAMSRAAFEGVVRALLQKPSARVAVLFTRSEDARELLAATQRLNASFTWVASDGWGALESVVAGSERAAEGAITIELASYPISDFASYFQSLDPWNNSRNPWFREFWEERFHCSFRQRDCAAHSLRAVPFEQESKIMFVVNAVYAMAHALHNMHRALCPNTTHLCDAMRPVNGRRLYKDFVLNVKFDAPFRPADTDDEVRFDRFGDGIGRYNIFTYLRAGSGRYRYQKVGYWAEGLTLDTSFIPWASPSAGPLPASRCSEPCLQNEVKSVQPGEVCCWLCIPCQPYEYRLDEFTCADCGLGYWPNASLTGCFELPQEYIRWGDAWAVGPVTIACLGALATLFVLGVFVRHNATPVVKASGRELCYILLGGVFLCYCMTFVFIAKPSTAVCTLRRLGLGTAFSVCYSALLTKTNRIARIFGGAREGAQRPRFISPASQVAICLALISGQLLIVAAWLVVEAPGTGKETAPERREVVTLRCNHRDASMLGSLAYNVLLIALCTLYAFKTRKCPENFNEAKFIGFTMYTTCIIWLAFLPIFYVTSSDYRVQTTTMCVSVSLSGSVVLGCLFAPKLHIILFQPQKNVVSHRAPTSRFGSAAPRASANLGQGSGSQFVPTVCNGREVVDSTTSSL", "test": "Calcium mobilization mGlu2 assay", "type": "cell-based", "details": "for IC50: average of n ≥ 3", "outline": "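Fluorescence calcium-mobilization read-out in a cell line stably co-expressing rat mGlu2 and the promiscuous G-protein Gα15. Test compound was applied up to 30 μM, and NAM activity was measured as inhibition of the glutamate response. Values are the average of n=3. LLE = pIC50 − cLogP, with cLogP calculated by software.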"}, "[8]": {"test": "Intrinsic clearance in rat liver microsomes, predicted hepatic clearance", "type": "in vitro ADME", "outline": "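Test compound was incubated with rat liver microsomes to give intrinsic clearance (CLint), which was converted to predicted hepatic clearance. Compounds were binned against hepatic blood flow: low (<1/3), moderate (1/3 to 2/3) or high (>2/3).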"}, "[9]": {"tested_on": "other members of the mGlu family", "test": "Fold-shift selectivity experiments versus other mGlus", "type": "cell-based", "details": "effect of 10 μM compound on orthosteric agonist CRC"}, "[10]": {"test": "Protein binding in mouse brain homogenates", "type": "in vitro ADME", "details": "brain homogenate"}, "[11]": {"test": "Mouse plasma protein binding", "type": "in vitro ADME"}, "[12]": {"details": "mouse ip 30 mg/kg, 15 min after dose"}, "[13]": {"details": "mouse ip 30 mg/kg, 15 min after dose, 109 dosed 1 h prior at 20 mg/kg"}, "[14]": {"details": "rat ip 30 mg/kg, 15 min after dose"}}}
{"smiles": "C[C@@H]1CN(Cc2ccc3c(c2)c(=O)c(C(N)=O)cn3-c2ccc(F)cc2)C[C@H](C)O1", "note": "[Compound 58, 6-((cis-2,6-Dimethylmorpholino)methyl)-1-(4-fluorophenyl)-4-oxo-1,4-dihydroquinoline-3-carboxamide]", "values": [{"measurement": "Kp at 0.25 h", "setting": "[1]; brain", "value": 0.32}, {"measurement": "Kp uu at 0.25 h", "setting": "[1]; brain", "value": 0.23}, {"measurement": "concentration at 15 min", "setting": "[1]; brain", "value": 18, "unit": "nM"}, {"measurement": "concentration at 15 min", "setting": "[1]; plasma", "value": 56.9, "unit": "nM"}, {"measurement": "brain concentration", "setting": "[2]; [12]", "value": 716, "unit": "nm"}, {"measurement": "plasma concentration", "setting": "[2]; [12]", "value": 1820, "unit": "nm"}, {"measurement": "Kp at 0.25 h", "setting": "[2]; mouse, brain, ip, 30 mg/kg", "value": 0.39}, {"measurement": "Kp uu at 0.25 h", "setting": "[2]; mouse, brain, ip, 30 mg/kg", "value": 0.32}, {"measurement": "concentration at 15 min", "setting": "[2]; mouse, brain, ip, 30 mg/kg, brain concentration, mouse ip 30 mg/kg", "value": 716, "unit": "nM"}, {"measurement": "concentration at 15 min", "setting": "[2]; mouse, brain, ip, 30 mg/kg, unbound brain concentration, mouse ip 30 mg/kg", "value": 184, "unit": "nM"}, {"measurement": "fraction unbound", "setting": "[3]", "value": 0.191}, {"measurement": "fraction unbound", "setting": "[3]; mouse", "value": "0.25 to 0.3"}, {"measurement": "ancillary pharmacology, radioligand binding panel responses", "setting": "[4]", "value": "no significant responses"}, {"measurement": "unbound brain exposure relative to mGlu2 IC50", "setting": "[5]; 30 mg/kg ip with P-gp inhibitor pretreatment", "value": "more than 5 fold"}, {"measurement": "increase of exposure in the brain after pretreatment with 109 (elacridar)", "setting": "[5]; mouse ip 30 mg/kg", "value": "more than 6 fold"}, {"measurement": "brain concentration", "setting": "[5]; [13]", "value": 4580, "unit": "nm"}, {"measurement": "plasma concentration", "setting": "[5]; [13]", "value": 2160, "unit": "nm"}, {"measurement": "Kp at 15 min", "setting": "P-gp", "value": 2.1}, {"measurement": "Kp uu at 15 min", "setting": "P-gp", "value": 1.7}, {"measurement": "human M1 activity", "setting": "human M1", "value": "no activity"}, {"measurement": "clearance in vivo", "setting": "Rat IV PK; rat iv time course study", "value": "high clearance"}, {"measurement": "Vd", "setting": "Rat IV PK; rat, plasma, iv, 0.2 mg/kg", "value": 13.3, "unit": "L/kg"}, {"measurement": "clearance", "setting": "Rat IV PK; rat, plasma, iv, 0.2 mg/kg", "value": 75.8, "unit": "mL/min/kg"}, {"measurement": "half-life", "setting": "Rat IV PK; rat, plasma, iv, 0.2 mg/kg, half-life, rat iv time course study", "value": "~120", "unit": "min"}, {"measurement": "half-life", "setting": "Rat IV PK; rat, plasma, iv, 0.2 mg/kg, t1/2, rat iv 0.2 mg/kg", "value": 141, "unit": "min"}, {"measurement": "unbound in rat plasma", "setting": "[6]", "value": "approximately 30%"}, {"measurement": "fraction unbound", "setting": "[6]; rat, plasma", "value": 0.306}, {"measurement": "Papp A→B", "setting": "P-gp (MDR1)", "value": 1.54, "unit": "×10⁻⁶ cm/s"}, {"measurement": "Papp B→A", "setting": "P-gp (MDR1)", "value": 79.7, "unit": "×10⁻⁶ cm/s"}, {"measurement": "efflux ratio", "setting": "P-gp (MDR1)", "value": 52}, {"measurement": "brain concentration", "setting": "[7]; [14]", "value": 760, "unit": "nM"}, {"measurement": "plasma concentration", "setting": "[7]; [14]", "value": 3.9, "unit": "µM"}, {"measurement": "Kp at 0.25 h", "setting": "[7]; rat, brain, ip, 30 mg/kg", "value": 0.2}, {"measurement": "Kp uu at 0.25 h", "setting": "[7]; rat, brain, ip, 30 mg/kg", "value": 0.12}, {"measurement": "concentration at 15 min", "setting": "[7]; rat, brain, ip, 30 mg/kg, unbound brain concentration, rat ip 30 mg/kg", "value": 145, "unit": "nM"}, {"measurement": "LLE", "setting": "rat mGlu2; LLE = pIC50 – cLogP", "value": 3.59}, {"measurement": "% Glu max ± SEM", "setting": "rat mGlu2; amplitude of response in presence of 30 μM test compound as percentage of maximal response (100 μM glutamate)", "value": "1.48 ± 0.29", "unit": "%"}, {"measurement": "IC50", "setting": "rat mGlu2; mGlu2 IC50, calcium mobilization", "value": 207, "unit": "nM"}, {"measurement": "IC50", "setting": "rat mGlu2; mGlu2 pIC50 ± SEM, calcium mobilization", "value": 204, "unit": "nM"}, {"measurement": "predicted hepatic clearance group", "setting": "[8]; binned from CLint in rat liver microsomes", "value": "low–moderate"}, {"measurement": "rat CLhep", "setting": "[8]; predicted hepatic clearance based on CLint in rat liver microsomes", "value": 24.5, "unit": "mL/min/kg"}, {"measurement": "activity at the other mGlus", "setting": "[9]", "value": "no activity"}, {"measurement": "fraction unbound", "setting": "[10]", "value": 0.257}, {"measurement": "fraction unbound", "setting": "[11]", "value": 0.315}]}
